# Measured values as given in ChEMBL document CHEMBL4673193, “Investigation of thiazolyl-benzothiophenamides as potential agents for African sleeping sickness” (RSC Med Chem, 2020).
# Tested on: Trypanosoma brucei brucei
# Experiment: Antitrypanosomal activity against Trypanosoma brucei brucei 427 assessed as parasite growth inhibition incubated for 48 hrs by resazurin dye based assay
# Format: functional, organism-based
# Conditions: not given
# In short: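 Log-phase T. b. brucei 427 at 1200 parasites/mL in HMI-9 with 10% FCS, preincubated 24 h at 37 °C/5% CO₂. Serial dilutions made in DMEM, final 83.34 to 0.04 μM, 48 h exposure. 0.49 mM resazurin solution added, then 2 h at 37 °C plus 22 h at room temperature. Fluorescence read at ex 535/em 590 nm; IC50 from concentration curves.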
row,Compound,IC50
1,COc1cccc2cc(C(=O)Nc3nc4c(s3)C(=O)CC(C)(C)C4)sc12,Nd(Insoluble)

# Same assay, conditions: Trypanosoma brucei, 427, 48 h; read-out: IC50
row,Compound,IC50 [nM]
1,COc1ccc2sc(C(=O)Nc3nc4c(s3)C(=O)CC(C)(C)C4)c(Cl)c2c1,5860
2,CC1(C)CC(=O)c2sc(NC(=O)c3cc4ccccc4s3)nc2C1,750
3,CC1(C)CC(=O)c2sc(NC(=O)c3cc4cccc(-c5ccccc5)c4s3)nc2C1,2790
4,CC1(C)CC(=O)c2sc(NC(=O)c3sc4ccccc4c3Cl)nc2C1,730
5,O=C1CCCc2nc(NC(=O)c3sc4ccccc4c3Cl)sc21,2500
6,COc1ccc(-c2c(C(=O)Nc3nc4c(s3)C(=O)CC(C)(C)C4)sc3ccccc23)cc1,2910
7,COc1ccc(-c2c(C(=O)Nc3nc4c(s3)C(=O)CCC4)sc3ccccc23)cc1,7230
8,O=C1CCCc2nc(NC(=O)c3sc4ccccc4c3-c3cccc4ccccc34)sc21,6380
9,Cc1ccc2c(Cl)c(C(=O)Nc3nc4c(s3)C(=O)CCC4)sc2c1,7770
10,N=C(N)c1ccc(OCCCCCOc2ccc(C(=N)N)cc2)cc1 [PENTAMIDINE],2.13
11,COc1cccc(-c2c(C(=O)Nc3nc4c(s3)C(=O)CC(C)(C)C4)sc3ccccc23)c1,2210
12,Cc1ccc2c(Cl)c(C(=O)Nc3nc4c(s3)C(=O)CC(C)(C)C4)sc2c1,2270
13,COc1cccc(-c2c(C(=O)Nc3nc4c(s3)C(=O)CCC4)sc3ccccc23)c1,9390
14,CC1(C)CC(=O)c2sc(NC(=O)c3sc4cc(Br)ccc4c3Cl)nc2C1,6530
15,CC1(C)CC(=O)c2sc(NC(=O)c3nc4ccccc4s3)nc2C1,1410
16,CC1(C)CC(=O)c2sc(NC(=O)c3sc4c(Br)cccc4c3Cl)nc2C1,320

# Tested on: Trypanosoma brucei brucei
# Experiment: Antitrypanosomal activity against Trypanosoma brucei brucei 427 assessed as parasite growth inhibition at 83.3 uM incubated for 48 hrs by resazurin dye based assay relative to control
# Format: functional
# Parameters: scale not given: the % may be the effect or the level left
# Conditions: not given
row,Compound,Activity [%]
1,O=C(Nc1nc2ccccc2s1)c1sc2ccccc2c1Cl,<50
2,CC1(C)CC(=O)c2sc(NC(=O)c3sc4ccccc4c3-c3ccc(C(F)(F)F)cc3)nc2C1,<50
3,CC1(C)CC(=O)c2sc(NC(=O)c3sc4ccccc4c3-c3cccc4ccccc34)nc2C1,100
4,C=CCN(C(=O)c1sc2ccccc2c1Cl)c1nc2c(s1)C(=O)CCC2,<50
5,O=C(Nc1nccs1)c1sc2ccccc2c1Cl,96
6,O=C(Nc1nc2c(s1)CCCC2)c1sc2ccccc2c1Cl,89
7,O=C1CCCc2nc(NC(=O)c3sc4ccccc4c3-c3ccccc3)sc21,77

# Tested on: Trypanosoma brucei brucei
# Experiment: Antitrypanosomal activity against Trypanosoma brucei brucei 427 assessed as parasite growth inhibition at 41.7 uM incubated for 48 hrs by resazurin dye based assay relative to control
# Format: functional
# Parameters: scale not given: the % may be the effect or the level left
# Conditions: not given
row,Compound,Activity [%]
1,CC1(C)CC(=O)c2sc(NC(=O)c3sc4ccccc4c3-c3ccccc3)nc2C1,93
2,O=C1CCCc2nc(NC(=O)c3sc4ccccc4c3-c3ccc(C(F)(F)F)cc3)sc21,97

# Tested on: Trypanosoma brucei brucei
# Experiment: Antitrypanosomal activity against Trypanosoma brucei brucei 427 assessed as parasite growth inhibition at 79.4 uM incubated for 48 hrs by resazurin dye based assay relative to control
# Format: functional
# Parameters: scale not given: the % may be the effect or the level left
# Conditions: not given
row,Compound,Activity [%]
1,O=C(Nc1nc2c(s1)C(=O)CCC2)c1cc2ccccc2s1,97
2,CC1(C)CC(=O)c2sc(NC(=O)c3cccs3)nc2C1,90
3,O=C1CCCc2nc(NC(=O)c3sc4cc(Br)ccc4c3Cl)sc21,78

# Tested on: HEK293
# Experiment: Cytotoxicity against human HEK293 cells assessed as reduction in cell viability incubated for 48 hrs by resazurin dye based assay
# Conditions: Homo sapiens, HEK293, 48 h; read-out: IC50
# In short: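 HEK293 cells at 7.27×10⁴ cells/mL in DMEM with 10% FCS, preincubated 24 h at 37 °C/5% CO₂. Compounds serially diluted in DMEM, final 83.34 to 0.04 μM, 48 h. 0.49 mM resazurin solution in medium added, then 2 h at 37 °C plus 22 h at room temperature. Fluorescence read at 535/590 nm; IC50 calculated.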
row,Compound,IC50 [µM]
1,CC1(C)CC(=O)c2sc(NC(=O)c3sc4ccccc4c3Cl)nc2C1,10.4
2,O=C1CCCc2nc(NC(=O)c3sc4ccccc4c3-c3cccc4ccccc34)sc21,4.63

# Same assay, conditions: hek293
row,Compound,IC50
1,COc1cccc2cc(C(=O)Nc3nc4c(s3)C(=O)CC(C)(C)C4)sc12,Nd(Insoluble)

# Tested on: HEK293
# Experiment: Cytotoxicity against human HEK293 cells assessed as reduction in cell viability at 83.3 uM incubated for 48 hrs by resazurin dye based assay relative to control
# Conditions: hek293, 48 h
row,Compound,Activity [%]
1,COc1ccc2sc(C(=O)Nc3nc4c(s3)C(=O)CC(C)(C)C4)c(Cl)c2c1,< 50
2,O=C1CCCc2nc(NC(=O)c3sc4ccccc4c3Cl)sc21,< 50
3,COc1ccc(-c2c(C(=O)Nc3nc4c(s3)C(=O)CC(C)(C)C4)sc3ccccc23)cc1,< 50
4,O=C(Nc1nc2ccccc2s1)c1sc2ccccc2c1Cl,< 50
5,COc1ccc(-c2c(C(=O)Nc3nc4c(s3)C(=O)CCC4)sc3ccccc23)cc1,88
6,CC1(C)CC(=O)c2sc(NC(=O)c3sc4ccccc4c3-c3ccc(C(F)(F)F)cc3)nc2C1,< 50
7,CC1(C)CC(=O)c2sc(NC(=O)c3sc4ccccc4c3-c3cccc4ccccc34)nc2C1,52
8,Cc1ccc2c(Cl)c(C(=O)Nc3nc4c(s3)C(=O)CCC4)sc2c1,< 50
9,COc1cccc(-c2c(C(=O)Nc3nc4c(s3)C(=O)CC(C)(C)C4)sc3ccccc23)c1,< 50
10,Cc1ccc2c(Cl)c(C(=O)Nc3nc4c(s3)C(=O)CC(C)(C)C4)sc2c1,< 50
11,C=CCN(C(=O)c1sc2ccccc2c1Cl)c1nc2c(s1)C(=O)CCC2,< 50
12,COc1cccc(-c2c(C(=O)Nc3nc4c(s3)C(=O)CCC4)sc3ccccc23)c1,88
13,O=C(Nc1nccs1)c1sc2ccccc2c1Cl,< 50
14,O=C1CCCc2nc(NC(=O)c3sc4ccccc4c3-c3ccc(C(F)(F)F)cc3)sc21,59
15,O=C(Nc1nc2c(s1)CCCC2)c1sc2ccccc2c1Cl,< 50
16,O=C1CCCc2nc(NC(=O)c3sc4ccccc4c3-c3ccccc3)sc21,< 50

# Tested on: HEK293
# Experiment: Cytotoxicity against human HEK293 cells assessed as reduction in cell viability at 41.7 uM incubated for 48 hrs by resazurin dye based assay relative to control
# Conditions: hek293, 48 h
row,Compound,Activity [%]
1,CC1(C)CC(=O)c2sc(NC(=O)c3sc4ccccc4c3-c3ccccc3)nc2C1,< 50
2,CC1(C)CC(=O)c2sc(NC(=O)c3sc4c(Br)cccc4c3Cl)nc2C1,< 50

# Tested on: HEK293
# Experiment: Cytotoxicity against human HEK293 cells assessed as reduction in cell viability at 79.4 uM incubated for 48 hrs by resazurin dye based assay relative to control
# Conditions: hek293, 48 h
row,Compound,Activity [%]
1,O=C(Nc1nc2c(s1)C(=O)CCC2)c1cc2ccccc2s1,< 50
2,CC1(C)CC(=O)c2sc(NC(=O)c3cccs3)nc2C1,< 50
3,CC1(C)CC(=O)c2sc(NC(=O)c3cc4ccccc4s3)nc2C1,< 50
4,CC1(C)CC(=O)c2sc(NC(=O)c3cc4cccc(-c5ccccc5)c4s3)nc2C1,< 50
5,CC1(C)CC(=O)c2sc(NC(=O)c3sc4cc(Br)ccc4c3Cl)nc2C1,< 50
6,CC1(C)CC(=O)c2sc(NC(=O)c3nc4ccccc4s3)nc2C1,< 50
7,O=C1CCCc2nc(NC(=O)c3sc4cc(Br)ccc4c3Cl)sc21,< 50

# Tested on: not listed separately
# Experiment: Selectivity index, ratio of IC50 for human HEK293 cells to IC50 for antitrypanosomal activity against Trypanosoma brucei brucei 427
# Format: toxicity
# Conditions: read-out: Ratio IC50
row,Compound,selectivity ratio
1,COc1ccc2sc(C(=O)Nc3nc4c(s3)C(=O)CC(C)(C)C4)c(Cl)c2c1,> 14
2,CC1(C)CC(=O)c2sc(NC(=O)c3cc4ccccc4s3)nc2C1,> 106
3,CC1(C)CC(=O)c2sc(NC(=O)c3cc4cccc(-c5ccccc5)c4s3)nc2C1,> 28
4,CC1(C)CC(=O)c2sc(NC(=O)c3sc4ccccc4c3Cl)nc2C1,14
5,O=C1CCCc2nc(NC(=O)c3sc4ccccc4c3Cl)sc21,> 48
6,COc1ccc(-c2c(C(=O)Nc3nc4c(s3)C(=O)CC(C)(C)C4)sc3ccccc23)cc1,> 29
7,COc1ccc(-c2c(C(=O)Nc3nc4c(s3)C(=O)CCC4)sc3ccccc23)cc1,> 12
8,O=C1CCCc2nc(NC(=O)c3sc4ccccc4c3-c3cccc4ccccc34)sc21,1
9,Cc1ccc2c(Cl)c(C(=O)Nc3nc4c(s3)C(=O)CCC4)sc2c1,> 11
10,N=C(N)c1ccc(OCCCCCOc2ccc(C(=N)N)cc2)cc1 [PENTAMIDINE],307
11,COc1cccc(-c2c(C(=O)Nc3nc4c(s3)C(=O)CC(C)(C)C4)sc3ccccc23)c1,> 38
12,Cc1ccc2c(Cl)c(C(=O)Nc3nc4c(s3)C(=O)CC(C)(C)C4)sc2c1,> 37
13,COc1cccc(-c2c(C(=O)Nc3nc4c(s3)C(=O)CCC4)sc3ccccc23)c1,> 9
14,CC1(C)CC(=O)c2sc(NC(=O)c3sc4cc(Br)ccc4c3Cl)nc2C1,> 12
15,CC1(C)CC(=O)c2sc(NC(=O)c3nc4ccccc4s3)nc2C1,> 56
16,CC1(C)CC(=O)c2sc(NC(=O)c3sc4c(Br)cccc4c3Cl)nc2C1,> 130

# Tested on: Trypanosoma brucei rhodesiense
# Experiment: Antitrypanosomal activity against bloodstream form of Trypanosoma brucei rhodesiense STIB900 incubated for 70 hrs by Alamar blue dye-based fluorometric analysis
# Format: functional, organism-based
# Conditions: STIB900, 70 h
row,Compound,IC50 [µM]
1,CC1(C)CC(=O)c2sc(NC(=O)c3cc4ccccc4s3)nc2C1,5.04
2,COc1cccc2cc(C(=O)Nc3nc4c(s3)C(=O)CC(C)(C)C4)sc12,8.68
3,O=C1CCCc2nc(NC(=O)c3sc4ccccc4c3Cl)sc21,8.96
4,Nc1nc(N)nc(Nc2ccc([As]3SCC(CO)S3)cc2)n1 (stereo unspecified) [MELARSOPROL],0.014
5,CC1(C)CC(=O)c2sc(NC(=O)c3nc4ccccc4s3)nc2C1,10.6
6,CC1(C)CC(=O)c2sc(NC(=O)c3sc4c(Br)cccc4c3Cl)nc2C1,7.13

# Tested on: L6
# Experiment: Cytotoxicity against rat L6 cells assessed as reduction in cell viability after 70 hrs by Alamar blue dye-based fluorometric analysis
# Conditions: L6, 70 h
# In short: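 Rat skeletal myoblast L6 cells, 4000 per well in RPMI 1640 with L-glutamine and 10% FBS. Eleven 3-fold dilutions from 100 to 0.002 μg/mL, 70 h. Wells checked by microscope, then Alamar Blue added for 2 h. Fluorescence read at 536/588 nm; IC50 by linear and 4-parameter logistic regression of dose-inhibition curves.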
row,Compound,IC50 [µM]
1,CC1(C)CC(=O)c2sc(NC(=O)c3cc4ccccc4s3)nc2C1,65.4
2,COc1cccc2cc(C(=O)Nc3nc4c(s3)C(=O)CC(C)(C)C4)sc12,54.5
3,O=C1CCCc2nc(NC(=O)c3sc4ccccc4c3Cl)sc21,24.9
4,COc1cc([C@@H]2c3cc4c(cc3[C@H](O)[C@H]3COC(=O)[C@H]23)OCO4)cc(OC)c1OC [PODOFILOX],0.011
5,CC1(C)CC(=O)c2sc(NC(=O)c3nc4ccccc4s3)nc2C1,30.4
6,CC1(C)CC(=O)c2sc(NC(=O)c3sc4c(Br)cccc4c3Cl)nc2C1,25.2

# Tested on: not listed separately
# Experiment: Selectivity index, ratio of IC50 for rat L6 cells to IC50 for antitrypanosomal activity against bloodstream form of Trypanosoma brucei rhodesiense STIB900
# Format: toxicity
# Conditions: read-out: Ratio IC50
row,Compound,selectivity ratio
1,CC1(C)CC(=O)c2sc(NC(=O)c3cc4ccccc4s3)nc2C1,13
2,COc1cccc2cc(C(=O)Nc3nc4c(s3)C(=O)CC(C)(C)C4)sc12,6
3,O=C1CCCc2nc(NC(=O)c3sc4ccccc4c3Cl)sc21,3
4,CC1(C)CC(=O)c2sc(NC(=O)c3nc4ccccc4s3)nc2C1,3
5,CC1(C)CC(=O)c2sc(NC(=O)c3sc4c(Br)cccc4c3Cl)nc2C1,4

# Tested on: not listed separately
# Experiment: Selectivity index, ratio of IC50 for antitrypanosomal activity against bloodstream form of Trypanosoma brucei rhodesiense STIB900 to IC50 for antitrypanosomal activity against Trypanosoma brucei brucei 427
# Format: functional
# Conditions: not given
row,Compound,Ratio IC50
1,O=C1CCCc2nc(NC(=O)c3sc4ccccc4c3Cl)sc21,4
